Laboratory results as given in ChEMBL document CHEMBL1828506, “New fluorine-containing hydrazones active against MDR-tuberculosis” (Eur J Med Chem, 2011).
≈ marks a conversion by molar mass, not a printed value.

What was measured:
[1] = tested on: Mycobacterium tuberculosis; assay: Antimycobacterial activity against Mycobacterium tuberculosis H37Rv ATCC 27294 after 28 days by colony forming unit determination; assay type: functional; details: H37Rv ATCC 27294, 672 h
Outline: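 Compounds added to Sula liquid medium as DMSO solutions (DMSO at most 2%), incubated at 37 °C for 28 days. MIC is the lowest concentration giving visible growth inhibition. Activity was confirmed by CFU counts after subculture onto drug-free Löwenstein-Jensen solid medium.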

Mycobacterium avium [2] = assay: Antimycobacterial activity against Mycobacterium avium CNTC 330/88 after 14 days; assay type: functional; details: CNTC 330/88, 336 h
Mycobacterium avium [3] = assay: Antimycobacterial activity against Mycobacterium avium CNTC 330/88 after 21 days; assay type: functional; details: CNTC 330/88, 504 h
Mycobacterium kansasii [4] = assay: Antimycobacterial activity against Mycobacterium kansasii CNTC My 235/80 after 7 days; assay type: functional; details: CNTC My 235/80, 168 h
Mycobacterium kansasii [5] = assay: Antimycobacterial activity against Mycobacterium kansasii CNTC My 235/80 after 14 days; assay type: functional; details: CNTC My 235/80, 336 h
Mycobacterium kansasii [6] = assay: Antimycobacterial activity against Mycobacterium kansasii CNTC My 235/80 after 21 days; assay type: functional; details: CNTC My 235/80, 504 h
Mycobacterium kansasii [7] = assay: Antimycobacterial activity against Mycobacterium kansasii CNTC 6509/96 after 7 days; assay type: functional; details: CNTC 6509/96, 168 h
Mycobacterium kansasii [8] = assay: Antimycobacterial activity against Mycobacterium kansasii CNTC 6509/96 after 14 days; assay type: functional; details: CNTC 6509/96, 336 h
Mycobacterium kansasii [9] = assay: Antimycobacterial activity against Mycobacterium kansasii CNTC 6509/96 after 21 days; assay type: functional; details: CNTC 6509/96, 504 h
[10] = Selectivity index, ratio of IC50 for human HepG2 cells to MIC for Mycobacterium tuberculosis H37Rv ATCC 27294; assay type: functional
HepG2 = assay: Cytotoxicity against human HepG2 cells measured after overnight incubation by MTT assay; assay type: cell-based
Outline: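 HepG2 cells in phenol-red-free RPMI-1640 with 10% FCS, 2 mM L-glutamine and gentamycin, seeded at 5 × 10³ per well. After 24 h at 37 °C, cells were exposed overnight to compound in serum-free medium. MTT (2 mg/mL) for 4 h, formazan dissolved in DMSO, read as OD540 minus OD620. % cytotoxicity versus untreated controls; IC50 taken from dose-response curves. Two independent experiments, 4–8 parallel measurements.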

PBMC = assay: Cytotoxicity against human PBMC measured after overnight incubation by MTT assay; assay type: cell-based
Outline: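 Freshly prepared human PBMC in phenol-red-free RPMI-1640 with 10% FCS, 2 mM L-glutamine and gentamycin, 2.0 × 10⁵ cells per well. After 24 h at 37 °C, overnight compound exposure in serum-free medium. MTT for 4 h, formazan in DMSO, OD540 minus OD620. % cytotoxicity versus controls; IC50 from dose-response curves. Two independent experiments.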

[11] = Hydrolytic stability of the compound in aqueous buffer at pH 7.4 after 48 hrs by HPLC analysis; assay type: physicochemical; details: pH 7.4, 48 h
Outline: (§1)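 Compound added from DMSO stock to 100 mM buffer (phosphate at pH 3 and 7.4, acetate at pH 5), final 3 nmol/mL. Sampled at set times up to 48 h, in triplicate. Parent compound and ciprofloxacin/formylciprofloxacin quantified by isocratic RP-18 HPLC with fluorescence detection (276/442 nm). Half-life given with 95% confidence intervals.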

[12] = Hydrolytic stability of the compound in aqueous buffer assessed as half life at pH 3 after 48 hrs by HPLC analysis; assay type: physicochemical; outline: as §1
[13] = Hydrolytic stability of the compound in aqueous buffer assessed as half life at pH 5 after 48 hrs by HPLC analysis; assay type: physicochemical; outline: as §1
[14] = Metabolic stability in rat plasma assessed as parent compound remaining after 48 hrs by HPLC analysis; assay type: ADME, cell-free; details: read-out: Stability
Outline: (§2)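 Compound spiked into rat plasma from DMSO stock, final 3 nmol/mL. 100 µL aliquots taken at set times and precipitated with an equal volume of acetonitrile. Gradient RP-18 HPLC (phosphate pH 2.0/acetonitrile) with fluorescence detection. Six runs: three to 48 h and three extended to 96 h. Result expressed as % parent compound remaining.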

[15] = Metabolic stability in rat plasma assessed as parent compound remaining after 96 hrs by HPLC analysis; assay type: ADME, cell-free; details: read-out: Stability; outline: as §2
SH-SY5Y = assay: Cytotoxicity against human SH-SY5Y cells measured after overnight incubation by MTT assay; assay type: cell-based
Outline: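 SH-SY5Y neuroblastoma cells in phenol-red-free DMEM with 10% FCS, 2 mM L-glutamine, gentamycin and 1% NEAA, 7.5 × 10³ per well. After 24 h at 37 °C, overnight compound exposure in serum-free medium. MTT readout (OD540 minus OD620) against untreated controls; IC50 from dose-response curves. Two independent experiments.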

Compound	MIC [1]	MIC (Mycobacterium avium [2])	MIC (Mycobacterium avium [3])	MIC (Mycobacterium kansasii [4])	MIC (Mycobacterium kansasii [5])	MIC (Mycobacterium kansasii [6])	MIC (Mycobacterium kansasii [7])	MIC (Mycobacterium kansasii [8])	MIC (Mycobacterium kansasii [9])	Selectivity Index [10]	IC50 (HepG2)	IC50 (PBMC)	Stability [11]	half-life [12]	half-life [13]	remaining at 48 h [14]	remaining at 96 h [15]	IC50 (SH-SY5Y)
O=C(N/N=C/Nc1ccc(C(=O)O)c(O)c1)c1ccc(F)cc1	4 µg/mL (≈ 12.6 µM)	32 µM (≈ 10.2 µg/mL)	125 µM (≈ 39.7 µg/mL)	32 µM (≈ 10.2 µg/mL)	62.5 µM (≈ 19.8 µg/mL)	62.5 µM (≈ 19.8 µg/mL)	32 µM (≈ 10.2 µg/mL)	32 µM (≈ 10.2 µg/mL)	32 µM (≈ 10.2 µg/mL)									
O=C(N/N=C/N1CCN(c2cc3c(cc2F)c(=O)c(C(=O)O)cn3C2CC2)CC1)c1cccc(F)c1	1 µg/mL (≈ 2.02 µM)	125 µM (≈ 61.9 µg/mL)	250 µM (≈ 124 µg/mL)	4 µM (≈ 1.98 µg/mL)	4 µM (≈ 1.98 µg/mL)	8 µM (≈ 3.96 µg/mL)	4 µM (≈ 1.98 µg/mL)	4 µM (≈ 1.98 µg/mL)	4 µM (≈ 1.98 µg/mL)	402.38	> 812 µM	> 305 µM						
O=C(N/N=C/N1CCN(c2cc3c(cc2F)c(=O)c(C(=O)O)cn3C2CC2)CC1)c1ccc(F)cc1	1 µg/mL (≈ 2.02 µM)	62.5 µM (≈ 31 µg/mL)	125 µM (≈ 61.9 µg/mL)	4 µM (≈ 1.98 µg/mL)	4 µM (≈ 1.98 µg/mL)	8 µM (≈ 3.96 µg/mL)	8 µM (≈ 3.96 µg/mL)	8 µM (≈ 3.96 µg/mL)	16 µM (≈ 7.93 µg/mL)	634.29	> 1280 µM	> 763 µM	Stable	2.9 h	11.8 h	87%	82%	
CCn1cc(C(=O)O)c(=O)c2cc(F)c(N3CCN(/C=N/NC(=O)c4cccc(F)c4)CC3)cc21	6 µg/mL (≈ 12.4 µM)	125 µM (≈ 60.4 µg/mL)	250 µM (≈ 121 µg/mL)	16 µM (≈ 7.74 µg/mL)	32 µM (≈ 15.5 µg/mL)	62.5 µM (≈ 30.2 µg/mL)	16 µM (≈ 7.74 µg/mL)	16 µM (≈ 7.74 µg/mL)	32 µM (≈ 15.5 µg/mL)	31.67	> 393 µM	> 393 µM						> 430 µM
CCn1cc(C(=O)O)c(=O)c2cc(F)c(N3CCNCC3)cc21 [NORFLOXACIN]	5 µg/mL (≈ 15.7 µM)	125 µM (≈ 39.9 µg/mL)	250 µM (≈ 79.8 µg/mL)	8 µM (≈ 2.55 µg/mL)	16 µM (≈ 5.11 µg/mL)	16 µM (≈ 5.11 µg/mL)	2 µM (≈ 0.639 µg/mL)	8 µM (≈ 2.55 µg/mL)	8 µM (≈ 2.55 µg/mL)	31.85	> 500 µM	> 500 µM						> 500 µM
O=C(O)c1ccc(N/C=N/NC(=O)c2ccccc2F)cc1O	2 µg/mL (≈ 6.3 µM)	32 µM (≈ 10.2 µg/mL)	62.5 µM (≈ 19.8 µg/mL)	32 µM (≈ 10.2 µg/mL)	32 µM (≈ 10.2 µg/mL)	62.5 µM (≈ 19.8 µg/mL)	32 µM (≈ 10.2 µg/mL)	62.5 µM (≈ 19.8 µg/mL)	62.5 µM (≈ 19.8 µg/mL)	192.06	1210 µM	1210 µM						
NNC(=O)c1ccncc1 [ISONIAZID]	0.01 µg/mL (≈ 0.0729 µM)	> 250 µM	> 250 µM	250 µM (≈ 34.3 µg/mL)	> 250 µM	> 250 µM	2 µM (≈ 0.274 µg/mL)	4 µM (≈ 0.549 µg/mL)	4 µM (≈ 0.549 µg/mL)		> 1000 µM	4670 µM						
Nc1ccc(C(=O)O)c(O)c1 [AMINOSALICYLIC ACID]	0.2 µg/mL (≈ 1.31 µM)	32 µM (≈ 4.9 µg/mL)	125 µM (≈ 19.1 µg/mL)	125 µM (≈ 19.1 µg/mL)	1000 µM (≈ 153 µg/mL)	> 1000 µM	32 µM (≈ 4.9 µg/mL)	125 µM (≈ 19.1 µg/mL)	500 µM (≈ 76.6 µg/mL)									
O=C(N/N=C/NC(=O)c1cnccn1)c1ccc(C(F)(F)F)cc1		> 1000 µM	> 1000 µM	250 µM (≈ 84.3 µg/mL)	250 µM (≈ 84.3 µg/mL)	250 µM (≈ 84.3 µg/mL)	250 µM (≈ 84.3 µg/mL)	500 µM (≈ 169 µg/mL)	500 µM (≈ 169 µg/mL)		> 624 µM							
CCn1cc(C(=O)O)c(=O)c2cc(F)c(N3CCN(/C=N/NC(=O)c4ccc(F)cc4)CC3)cc21		125 µM (≈ 60.4 µg/mL)	250 µM (≈ 121 µg/mL)	16 µM (≈ 7.74 µg/mL)	32 µM (≈ 15.5 µg/mL)	62.5 µM (≈ 30.2 µg/mL)	32 µM (≈ 15.5 µg/mL)	62.5 µM (≈ 30.2 µg/mL)	62.5 µM (≈ 30.2 µg/mL)		> 797 µM	> 331 µM						
